Measured values reported in ChEMBL document CHEMBL3868583, “6-Aryl substituted 4-(4-cyanomethyl) phenylamino quinazolines as a new class of isoform-selective PI3K-alpha inhibitors” (Eur J Med Chem, 2016).

Key:
[1] = Cytotoxicity against human HL60 cells assessed as cell growth inhibition after 48 hrs by MTT assay; assay type: functional; conditions: HL-60, 48 h
Outline: (§1)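 MTT assay: 3 × 10^3 cells/well seeded, compounds added after 24 h at final […], 48 h exposure. MTT (2.5 mg/mL in PBS) added, formazan dissolved in DMSO, absorbance 570 nm. Viability as % of untreated; three independent experiments, mean ± SD.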

[2] = molecular target: T1, Phosphatidylinositol 4,5-bisphosphate 3-kinase catalytic subunit gamma isoform (Homo sapiens, UniProt P48736); assay: Inhibition of PI3Kgamma (unknown origin) using diC8 PIP2 as substrate after 75 mins by ADP-glo assay
T1 sequence (P48736 whole entry, canonical isoform): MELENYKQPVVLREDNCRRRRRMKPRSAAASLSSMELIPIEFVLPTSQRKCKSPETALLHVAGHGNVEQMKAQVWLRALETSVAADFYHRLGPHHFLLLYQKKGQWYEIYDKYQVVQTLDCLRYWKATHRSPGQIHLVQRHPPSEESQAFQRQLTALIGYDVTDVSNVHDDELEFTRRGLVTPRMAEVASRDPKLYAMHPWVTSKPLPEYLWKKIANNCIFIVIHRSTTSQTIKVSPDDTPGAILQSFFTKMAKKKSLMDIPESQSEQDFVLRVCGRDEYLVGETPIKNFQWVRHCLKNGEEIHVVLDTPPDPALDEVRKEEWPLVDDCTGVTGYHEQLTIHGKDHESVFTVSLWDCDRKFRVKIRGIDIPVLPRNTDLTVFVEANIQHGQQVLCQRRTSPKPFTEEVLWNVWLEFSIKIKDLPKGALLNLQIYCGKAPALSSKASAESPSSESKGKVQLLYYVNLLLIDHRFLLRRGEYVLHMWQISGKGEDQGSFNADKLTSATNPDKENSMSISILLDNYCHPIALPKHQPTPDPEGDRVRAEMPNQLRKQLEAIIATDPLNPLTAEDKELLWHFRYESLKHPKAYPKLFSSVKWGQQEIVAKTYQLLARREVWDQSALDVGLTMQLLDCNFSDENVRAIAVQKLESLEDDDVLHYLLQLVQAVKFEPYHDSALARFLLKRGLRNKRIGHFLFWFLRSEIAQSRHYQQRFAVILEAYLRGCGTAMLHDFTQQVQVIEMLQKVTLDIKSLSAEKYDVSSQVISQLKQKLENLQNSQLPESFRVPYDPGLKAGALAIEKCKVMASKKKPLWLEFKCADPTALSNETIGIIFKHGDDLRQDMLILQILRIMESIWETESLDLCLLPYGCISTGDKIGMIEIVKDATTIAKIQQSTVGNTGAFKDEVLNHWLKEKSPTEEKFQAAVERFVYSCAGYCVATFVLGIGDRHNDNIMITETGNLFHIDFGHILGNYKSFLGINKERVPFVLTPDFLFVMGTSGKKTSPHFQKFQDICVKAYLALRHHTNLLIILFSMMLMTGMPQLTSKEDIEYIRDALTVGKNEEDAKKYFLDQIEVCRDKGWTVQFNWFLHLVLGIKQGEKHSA

[3] = Cytotoxicity against human A375 cells assessed as cell growth inhibition after 48 hrs by MTT assay; assay type: functional; conditions: A-375, 48 h; outline: as §1
[4] = molecular target: T2, Phosphatidylinositol 4,5-bisphosphate 3-kinase catalytic subunit delta isoform (Homo sapiens, UniProt O00329); assay: Inhibition of PI3Kdelta (unknown origin) using diC8 PIP2 as substrate after 120 mins by ADP-glo assay
T2 sequence (O00329 whole entry): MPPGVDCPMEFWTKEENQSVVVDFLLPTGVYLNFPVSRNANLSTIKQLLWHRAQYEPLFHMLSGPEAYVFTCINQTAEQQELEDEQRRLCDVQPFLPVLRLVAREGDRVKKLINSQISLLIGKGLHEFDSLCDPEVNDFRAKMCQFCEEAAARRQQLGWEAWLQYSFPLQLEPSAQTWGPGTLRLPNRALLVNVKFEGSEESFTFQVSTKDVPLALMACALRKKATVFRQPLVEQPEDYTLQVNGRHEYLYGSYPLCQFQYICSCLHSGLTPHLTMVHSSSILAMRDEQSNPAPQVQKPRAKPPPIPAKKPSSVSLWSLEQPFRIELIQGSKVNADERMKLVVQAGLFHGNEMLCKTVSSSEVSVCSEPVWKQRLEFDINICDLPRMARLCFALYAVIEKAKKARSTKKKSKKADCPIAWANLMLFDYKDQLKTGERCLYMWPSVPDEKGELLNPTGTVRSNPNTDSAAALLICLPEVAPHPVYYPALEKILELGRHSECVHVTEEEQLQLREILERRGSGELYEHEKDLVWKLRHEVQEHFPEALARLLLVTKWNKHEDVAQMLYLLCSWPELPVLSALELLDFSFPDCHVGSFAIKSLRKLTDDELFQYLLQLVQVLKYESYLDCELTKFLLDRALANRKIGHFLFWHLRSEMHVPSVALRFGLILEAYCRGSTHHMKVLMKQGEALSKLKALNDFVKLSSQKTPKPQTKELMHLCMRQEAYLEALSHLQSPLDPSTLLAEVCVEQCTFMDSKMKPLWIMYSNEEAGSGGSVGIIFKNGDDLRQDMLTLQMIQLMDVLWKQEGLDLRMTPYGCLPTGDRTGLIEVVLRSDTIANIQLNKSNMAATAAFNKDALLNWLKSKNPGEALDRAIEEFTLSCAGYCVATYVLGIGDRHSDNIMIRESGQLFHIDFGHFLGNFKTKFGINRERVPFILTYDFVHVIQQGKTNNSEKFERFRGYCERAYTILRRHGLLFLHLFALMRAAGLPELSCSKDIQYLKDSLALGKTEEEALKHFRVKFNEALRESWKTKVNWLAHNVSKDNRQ
Outline: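 Delta isoform reacted 120 min in glycine-NaOH pH 8.5 buffer (50 mM KCl, 2.5 mM MgCl2, 1 mM DTT, 0.05% CHAPS) with 0.01 mM ATP and 0.05 mM diC8 PIP2; ADP formed detected by ADP-Glo (40 min) plus detection buffer (40 min) luminescence. Dundee profiling centre.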

[5] = molecular target: T3, Phosphatidylinositol 4,5-bisphosphate 3-kinase catalytic subunit beta isoform (Homo sapiens, UniProt P42338); assay: Inhibition of PI3Kbeta (unknown origin) using diC8 PIP2 as substrate after 60 mins by ADP-glo assay
T3 sequence (P42338 whole entry, canonical isoform): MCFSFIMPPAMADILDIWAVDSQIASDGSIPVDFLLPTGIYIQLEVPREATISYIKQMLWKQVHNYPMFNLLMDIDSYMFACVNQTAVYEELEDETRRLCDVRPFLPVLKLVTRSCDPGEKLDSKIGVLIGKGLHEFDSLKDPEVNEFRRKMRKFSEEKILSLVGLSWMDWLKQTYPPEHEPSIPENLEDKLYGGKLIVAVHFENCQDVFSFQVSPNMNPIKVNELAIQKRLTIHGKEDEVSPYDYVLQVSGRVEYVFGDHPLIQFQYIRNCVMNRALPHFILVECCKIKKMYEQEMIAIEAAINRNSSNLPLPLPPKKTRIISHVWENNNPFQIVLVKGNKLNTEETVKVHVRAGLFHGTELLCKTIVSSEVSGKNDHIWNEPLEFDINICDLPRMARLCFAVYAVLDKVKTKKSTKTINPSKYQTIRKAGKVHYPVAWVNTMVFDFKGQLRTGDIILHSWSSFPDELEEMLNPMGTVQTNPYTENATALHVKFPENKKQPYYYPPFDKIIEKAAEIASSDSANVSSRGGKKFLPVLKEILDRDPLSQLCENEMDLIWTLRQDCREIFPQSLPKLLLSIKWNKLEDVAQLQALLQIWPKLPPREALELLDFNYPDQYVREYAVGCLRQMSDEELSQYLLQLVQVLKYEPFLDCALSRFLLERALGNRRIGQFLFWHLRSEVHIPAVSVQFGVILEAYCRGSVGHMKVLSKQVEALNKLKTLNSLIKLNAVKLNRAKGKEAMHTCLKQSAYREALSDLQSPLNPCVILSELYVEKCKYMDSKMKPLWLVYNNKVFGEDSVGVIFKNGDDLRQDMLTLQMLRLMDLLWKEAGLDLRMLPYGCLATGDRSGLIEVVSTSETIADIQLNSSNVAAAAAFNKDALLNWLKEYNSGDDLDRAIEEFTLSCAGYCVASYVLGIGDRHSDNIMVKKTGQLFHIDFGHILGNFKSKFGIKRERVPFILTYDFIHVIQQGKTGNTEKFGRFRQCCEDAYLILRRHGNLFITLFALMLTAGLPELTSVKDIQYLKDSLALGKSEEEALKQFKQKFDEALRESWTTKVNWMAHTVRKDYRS

[6] = Cytotoxicity against human MCF7 cells assessed as cell growth inhibition after 48 hrs by MTT assay; assay type: functional; conditions: MCF7, 48 h; outline: as §1
[7] = Cytotoxicity against human PC3 cells assessed as cell growth inhibition after 48 hrs by MTT assay; assay type: functional; conditions: PC-3, 48 h; outline: as §1
[8] = Cytotoxicity against human PANC1 cells assessed as cell growth inhibition after 48 hrs by MTT assay; assay type: functional; conditions: PANC-1, 48 h; outline: as §1
[9] = molecular target: T4, Phosphatidylinositol 4,5-bisphosphate 3-kinase catalytic subunit alpha isoform (Homo sapiens, UniProt P42336); assay: Inhibition of PI3Kalpha (unknown origin) using diC8 PIP2 as substrate after 80 mins by ADP-glo assay
T4 sequence (P42336 whole entry, canonical isoform): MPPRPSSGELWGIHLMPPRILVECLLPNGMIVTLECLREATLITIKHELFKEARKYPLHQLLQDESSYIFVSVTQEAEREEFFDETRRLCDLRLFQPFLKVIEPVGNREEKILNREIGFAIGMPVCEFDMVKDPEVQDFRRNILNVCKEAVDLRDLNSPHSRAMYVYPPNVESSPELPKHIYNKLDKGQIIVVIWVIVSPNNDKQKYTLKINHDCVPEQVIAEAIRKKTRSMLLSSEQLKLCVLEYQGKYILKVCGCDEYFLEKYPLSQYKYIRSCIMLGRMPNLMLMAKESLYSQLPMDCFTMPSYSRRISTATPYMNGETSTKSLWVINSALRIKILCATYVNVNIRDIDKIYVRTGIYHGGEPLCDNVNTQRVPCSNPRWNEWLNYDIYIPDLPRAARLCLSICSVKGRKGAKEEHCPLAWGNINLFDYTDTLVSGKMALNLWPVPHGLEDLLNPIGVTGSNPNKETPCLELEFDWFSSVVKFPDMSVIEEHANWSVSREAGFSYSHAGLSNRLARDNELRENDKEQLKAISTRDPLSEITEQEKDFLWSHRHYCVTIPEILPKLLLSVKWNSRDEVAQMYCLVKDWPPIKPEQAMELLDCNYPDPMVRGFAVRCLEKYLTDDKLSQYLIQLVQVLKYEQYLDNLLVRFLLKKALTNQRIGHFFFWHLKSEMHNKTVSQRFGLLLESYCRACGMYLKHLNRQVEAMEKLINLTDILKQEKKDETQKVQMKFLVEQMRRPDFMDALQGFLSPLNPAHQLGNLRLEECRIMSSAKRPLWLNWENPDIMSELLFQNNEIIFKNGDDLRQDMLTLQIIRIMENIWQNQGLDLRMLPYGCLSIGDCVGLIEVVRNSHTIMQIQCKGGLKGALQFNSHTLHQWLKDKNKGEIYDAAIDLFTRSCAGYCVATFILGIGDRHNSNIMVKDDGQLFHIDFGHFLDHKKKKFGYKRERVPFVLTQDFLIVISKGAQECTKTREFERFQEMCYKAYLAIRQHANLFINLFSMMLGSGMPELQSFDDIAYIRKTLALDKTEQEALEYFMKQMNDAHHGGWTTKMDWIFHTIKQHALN

[10] = molecular target: T3, Phosphatidylinositol 4,5-bisphosphate 3-kinase catalytic subunit beta isoform; assay: Inhibition of PI3Kbeta (unknown origin)
[11] = molecular target: T4, Phosphatidylinositol 4,5-bisphosphate 3-kinase catalytic subunit alpha isoform; assay: Inhibition of PI3Kalpha (unknown origin)
Outline: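 Run by a kinase profiling service. Reaction 80 min. ADP-Glo reagent added for 40 min, then kinase detection buffer for 40 min. Luminescence read.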

[12] = molecular target: T1, Phosphatidylinositol 4,5-bisphosphate 3-kinase catalytic subunit gamma isoform
[13] = molecular target: T2, Phosphatidylinositol 4,5-bisphosphate 3-kinase catalytic subunit delta isoform; assay: Inhibition of PI3Kdelta (unknown origin)
Outline: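 Substrate was 0.05 mM diC8 PIP2 with 0.01 mM ATP, and the kinase reaction ran 120 min. ADP produced was read by ADP-Glo luminescence: 40 min with ADP-Glo reagent, then 40 min with detection buffer.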

[14] = Anticancer activity against Swiss mouse EAT cells implanted in Swiss mouse assessed as tumor growth inhibition at 22 mg/kg, ip administered for 1 to 9 days measured on day 13 relative to control; assay type: functional; conditions: read-out: TGI
Mus musculus [15] = assay: Toxicity in Swiss mouse implanted with Swiss mouse EAC cells assessed as body weight at 20 mg/kg, ip administered for 1 to 9 days measured on day 12 (reference value: 28.4 g); assay type: organism-based, Ehrlich; conditions: in vivo
Outline: (§2)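 1×10^7 EAC cells injected intraperitoneally into Swiss mice on day 0. Mice randomized next day: treated groups n=7, saline control n=10 (0.2 ml i.p.). Dosing i.p. days 1–9. Sacrifice on day 12; ascitic fluid collected from the peritoneal cavity. % tumor growth inhibition from total tumor cell count versus control. Body weight and mortality tracked.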

Mus musculus [16] = assay: Toxicity in Swiss mouse implanted with Swiss mouse EAT cells assessed as body weight at 22 mg/kg, ip administered for 1 to 9 days measured on day 13 (reference value: 24.1 g); assay type: organism-based; conditions: in vivo
Outline: (§3)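 EAC cells harvested from 8–10-day ascitic Swiss mice; 1×10^7 cells injected intramuscularly into right thigh of Swiss male mice on day 0. Randomized next day: treated n=7, saline control n=10 (0.2 ml i.p.). Dosing i.p. days 1–9. […] Body weight and mortality tracked.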

Mus musculus [17] = assay: Toxicity in Swiss mouse implanted with Swiss mouse EAC cells assessed as body weight at 20 mg/kg, ip administered for 1 to 9 days measured on day 1 (reference value: 22.8 g); assay type: organism-based, Ehrlich; conditions: in vivo; outline: as §2
Mus musculus [18] = assay: Toxicity in Swiss mouse implanted with Swiss mouse EAC cells assessed as body weight at 20 mg/kg, ip administered for 1 to 9 days measured on day 5 (reference value: 26.2 g); assay type: organism-based, Ehrlich; conditions: in vivo; outline: as §2
Mus musculus [19] = assay: Toxicity in Swiss mouse implanted with Swiss mouse EAT cells assessed as mortality at 22 mg/kg, ip administered for 1 to 9 days measured on day 9 and 13; assay type: organism-based; conditions: in vivo; outline: as §3
Mus musculus [20] = assay: Toxicity in Swiss mouse implanted with Swiss mouse EAT cells assessed as body weight at 22 mg/kg, ip administered for 1 to 9 days measured on day 9 (reference value: 22.8 g); assay type: organism-based; conditions: in vivo; outline: as §3
Mus musculus [21] = assay: Toxicity in Swiss mouse implanted with Swiss mouse EAT cells assessed as body weight at 22 mg/kg, ip administered for 1 to 9 days measured on day 5 (reference value: 22.6 g); assay type: organism-based; conditions: in vivo; outline: as §3
[22] = Anticancer activity against Swiss mouse EAC cells implanted in Swiss mouse assessed as tumor growth inhibition at 20 mg/kg, ip administered for 1 to 9 days measured on day 12 relative to control; assay type: functional; conditions: Ehrlich, read-out: TGI; outline: as §2
Mus musculus [23] = assay: Toxicity in Swiss mouse implanted with Swiss mouse EAT cells assessed as body weight at 22 mg/kg, ip administered for 1 to 9 days measured on day 1 (reference value: 21.6 g); assay type: organism-based; conditions: in vivo; outline: as §3
Mus musculus [24] = assay: Toxicity in Swiss mouse implanted with Swiss mouse EAC cells assessed as body weight at 20 mg/kg, ip administered for 1 to 9 days measured on day 9 (reference value: 27.7 g); assay type: organism-based, Ehrlich; conditions: in vivo; outline: as §2
Mus musculus [25] = assay: Toxicity in Swiss mouse implanted with Swiss mouse EAC cells assessed as mortality at 20 mg/kg, ip administered for 1 to 9 days measured on day 12; assay type: organism-based, Ehrlich; conditions: in vivo; outline: as §2
Homo sapiens [26] = species: Homo sapiens; assay: Selectivity ratio of IC50 for PI3Kdelta (unknown origin) to IC50 for PI3Kalpha (unknown origin)
Homo sapiens [27] = species: Homo sapiens; assay: Selectivity ratio of IC50 for PI3Kgamma (unknown origin) to IC50 for PI3Kalpha (unknown origin)
[28] = molecular target: T4, Phosphatidylinositol 4,5-bisphosphate 3-kinase catalytic subunit alpha isoform; assay: Inhibition of PI3Kalpha (unknown origin) using diC8 PIP2 as substrate at 0.5 uM after 80 mins by ADP-glo assay
Homo sapiens [29] = species: Homo sapiens; assay: Selectivity ratio of IC50 for PI3Kbeta (unknown origin) to IC50 for PI3Kalpha (unknown origin)

For `COc1cc2ncnc(Nc3ccc(CC#N)cc3)c2cc1OC`, the GI50 [1] was 47 µM, the IC50 [2] was 40 µM and the GI50 [3] was 19 µM. For the same compound, the IC50 [4] was 55 µM, the IC50 [5] was 19 µM and the GI50 [6] was 40 µM. For the same compound, the GI50 [7] was 34 µM, the GI50 [8] was 55 µM and the IC50 [9] was 47 µM.

Compound `Nc1nc2cc(-c3ccc4ncc(C(=O)N5CCOCC5)n4c3)ccc2o1` [SERABELISIB] has an IC50 [10] of 4.5 µM, an IC50 [11] of 0.015 µM and an IC50 [12] of 1.9 µM. For the same compound, the IC50 [13] was 13.9 µM.

`O=c1[nH]cc(F)c(=O)[nH]1` [FLUOROURACIL] showed an inhibition in vivo at 22 mg/kg [14] of 50%, an Activity (Mus musculus [15]) of 20.42 g and an Activity (Mus musculus [16]) of 22.14 g. The Activity (Mus musculus [17]) was 21.42 g, the Activity (Mus musculus [18]) was 22 g and the Activity (Mus musculus [19]) was “Non-Toxic”. The Activity (Mus musculus [20]) was 21 g, the Activity (Mus musculus [21]) was 20.85 g and the inhibition in vivo at 20 mg/kg [22] was 96.9%. The Activity (Mus musculus [23]) was 20.14 g, the Activity (Mus musculus [24]) was 21.28 g and the Activity (Mus musculus [25]) was “Non-Toxic”.

Compound `N#CCc1ccc(Nc2ncnc3ccc(-c4ccccc4)cc23)cc1` has a GI50 [1] of 23 µM, an IC50 [2] of 6.95 µM and a Ratio IC50 (Homo sapiens [26]) greater than 21. It also gave a GI50 [3] of 38 µM, a Ratio IC50 (Homo sapiens [27]) of 14.6 and an IC50 [4] greater than 10 µM. For the same compound, the IC50 [5] was greater than 10 µM, the GI50 [6] was 14 µM and the inhibition [28] was 36.8%. It also gave a GI50 [7] of 26 µM, a GI50 [8] of 38 µM and a Ratio IC50 (Homo sapiens [29]) greater than 21. The IC50 [9] was 0.475 µM.
